≈ marks a conversion by molar mass, not a printed value. Calls of active or inactive are those of the source. The calls are words filed in the database; no cut-off is given here.
Experiments:
[1] = system: 1A9; assay: In vitro cytotoxicity evaluated against human ovarian cancer (1A9 cell line); assay type: functional; settings: read-out: ED50 (the source's name)
Summary of the method: (§1)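 SRB assay on human tumour cell lines. Absorbance read at 562 nm and compared with untreated cells. ED50 is the concentration giving a 50% reduction in absorbance.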

[2] = system: MCF7; assay: In vitro cytotoxicity evaluated against human breast cancer (MCF-7 cell line); assay type: functional; settings: read-out: ED50 (the source's name); summary of the method: as §1
[3] = system: U-87 MG; assay: In vitro cytotoxicity evaluated against human glioblastoma carcinoma (U87-MG cell line); assay type: functional, U-87MG ATCC; settings: read-out: ED50 (the source's name); summary of the method: as §1
[4] = target: Tubulin alpha chain (Sus scrofa, UniProt P02550); assay: Inhibitory concentration required against tubulin polymerization determined using tubulin assay; assay type: functional
Sequence of Tubulin alpha chain (P02550 whole entry, looked up): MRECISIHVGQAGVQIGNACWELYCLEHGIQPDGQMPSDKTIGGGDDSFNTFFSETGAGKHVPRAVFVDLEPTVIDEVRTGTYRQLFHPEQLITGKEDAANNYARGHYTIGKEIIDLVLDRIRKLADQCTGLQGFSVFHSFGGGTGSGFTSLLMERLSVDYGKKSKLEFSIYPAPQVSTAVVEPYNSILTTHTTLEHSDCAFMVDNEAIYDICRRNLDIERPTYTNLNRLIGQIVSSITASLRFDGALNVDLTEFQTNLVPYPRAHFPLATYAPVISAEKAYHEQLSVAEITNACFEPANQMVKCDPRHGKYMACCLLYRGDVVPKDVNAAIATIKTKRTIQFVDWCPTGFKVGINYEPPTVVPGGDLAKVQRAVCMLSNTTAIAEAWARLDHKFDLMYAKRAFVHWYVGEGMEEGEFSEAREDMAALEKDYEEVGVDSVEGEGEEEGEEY
Summary of the method: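 Tubulin polymerization assay. IC50 is the concentration that inhibits extent of assembly by 50% after 20 min at 26 °C. At least two independent experiments per compound.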

[5] = system: HOS; assay: In vitro cytotoxicity evaluated against human bone carcinoma (HOS cell line); assay type: functional; settings: read-out: ED50 (the source's name); summary of the method: as §1
[6] = system: KB; assay: In vitro cytotoxicity evaluated against human epidermoid nasopharynx carcinoma (KB cell line); assay type: functional; settings: read-out: ED50 (the source's name); summary of the method: as §1
[7] = system: A549; assay: In vitro cytotoxicity evaluated against human lung cancer (A549 cell line); assay type: functional; settings: read-out: ED50 (the source's name); summary of the method: as §1
[8] = system: SK-MEL-2; assay: In vitro cytotoxicity evaluated against human melanoma cancer (SKMEL-2 cell line); assay type: functional; settings: read-out: ED50 (the source's name); summary of the method: as §1
[9] = system: HOS; assay: In vitro cytotoxicity evaluated against human bone carcinoma (HOS cell line); NA is not active; assay type: functional, cell-based; summary of the method: as §1
[10] = system: MCF7; assay: In vitro percent inhibition evaluated against human breast cancer (MCF-7 cell line) at >20 ug/mL; assay type: functional
Summary of the method: (§2)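 Same SRB cytotoxicity assay, absorbance at 562 nm versus untreated cells. Value is the percentage inhibition at the concentration tested.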

[11] = system: U-87 MG; assay: In vitro cytotoxicity evaluated against human glioblastoma carcinoma (U87-MG cell line); NA is not active; assay type: functional, cell-based; settings: U-87MG ATCC; summary of the method: as §1
[12] = system: 1A9; assay: In vitro percent inhibition evaluated against human ovarian cancer (1A9 cell line) at >20 ug/mL; assay type: functional; summary of the method: as §2
[13] = system: KB; assay: In vitro percent inhibition evaluated against human epidermoid nasopharynx carcinoma (KB cell line) at >20 ug/mL; assay type: functional; summary of the method: as §2
[14] = system: SK-MEL-2; assay: In vitro percent inhibition evaluated against human melanoma cancer (SKMEL-2 cell line) at >20 ug/mL; assay type: functional; summary of the method: as §2
[15] = system: A549; assay: In vitro percent inhibition evaluated against human lung cancer (A549 cell line) at >20 ug/mL; assay type: functional; summary of the method: as §2
[16] = system: 1A9; assay: In vitro cytotoxicity evaluated against human ovarian cancer (1A9 cell line); NA is not active; assay type: functional, cell-based; summary of the method: as §1
[17] = system: KB; assay: In vitro cytotoxicity evaluated against human epidermoid nasopharynx carcinoma (KB cell line); NA is not active; assay type: functional, cell-based; summary of the method: as §1
[18] = system: HOS; assay: In vitro percent inhibition evaluated against human bone carcinoma (HOS cell line) at >20 ug/mL; assay type: functional; summary of the method: as §2
[19] = system: U-87 MG; assay: In vitro percent inhibition evaluated against human glioblastoma carcinoma (U87-MG cell line) at >20 ug/mL; assay type: functional, U-87MG ATCC; summary of the method: as §2
[20] = system: A549; assay: In vitro cytotoxicity evaluated against human lung cancer (A549 cell line); NA is not active; assay type: functional, cell-based; summary of the method: as §1

Row | SMILES | EC50 [1] | EC50 [2] | EC50 [3] | IC50 [4] | EC50 [5] | EC50 [6] | EC50 [7] | EC50 [8] | ED50 [9] | Inhibition [10] | ED50 [11] | Inhibition [12] | Inhibition [13] | Inhibition [14] | Inhibition [15] | ED50 [16] | ED50 [17] | Inhibition [18] | Inhibition [19] | ED50 [20]
1 | O=C(O)Cc1cccc2c(O)cc(-c3ccccc3)nc12 | 0.04 µg/mL (≈ 0.143 µM) | 0.44 µg/mL (≈ 1.58 µM) | 0.12 µg/mL (≈ 0.43 µM) | > 40 µM | 0.07 µg/mL (≈ 0.251 µM) | 0.04 µg/mL (≈ 0.143 µM) | 0.11 µg/mL (≈ 0.394 µM) | 0.06 µg/mL (≈ 0.215 µM) | – | – | – | – | – | – | – | – | – | – | – | –
2 | O=C(O)Cc1ccc2c(O)cc(-c3ccccc3F)nc2c1 | > 20 µg/mL | > 20 µg/mL | – | 10 µM | – | > 20 µg/mL | > 20 µg/mL | > 20 µg/mL | inactive | 13% | inactive | 15% | 8% | 14% | 21% | – | – | – | – | –
3 | O=C(O)Cc1cccc2nc(-c3ccccc3F)cc(O)c12 | – | > 20 µg/mL | – | > 40 µM | – | – | > 20 µg/mL | > 20 µg/mL | inactive | 7% | inactive | – | – | 9% | 8% | inactive | inactive | – | – | –
4 | O=C(O)Cc1cccc2c(O)cc(-c3ccccc3F)nc12 | 0.02 µg/mL (≈ 0.0673 µM) | 0.12 µg/mL (≈ 0.404 µM) | 0.07 µg/mL (≈ 0.235 µM) | > 40 µM | 0.04 µg/mL (≈ 0.135 µM) | 0.03 µg/mL (≈ 0.101 µM) | 0.06 µg/mL (≈ 0.202 µM) | 0.05 µg/mL (≈ 0.168 µM) | – | – | – | – | – | – | – | – | – | – | – | –
5 | COC(=O)Cc1cccc2c(O)cc(-c3ccccc3F)nc12 | 7.5 µg/mL (≈ 24.1 µM) | > 10 µg/mL | – | 5.5 µM | > 10 µg/mL | > 10 µg/mL | > 10 µg/mL | > 10 µg/mL | – | 14% | inactive | – | 29% | 11% | 22% | – | – | 18% | – | –
6 | O=C(O)Cc1ccc2nc(-c3ccccc3F)cc(O)c2c1 | > 20 µg/mL | > 20 µg/mL | > 20 µg/mL | 5.2 µM | > 20 µg/mL | > 20 µg/mL | > 20 µg/mL | > 20 µg/mL | – | 16% | – | 37% | 36% | 17% | 24% | – | – | 15% | 9% | –
7 | COC(=O)Cc1cccc2c(O)cc(-c3ccccc3)nc12 | > 20 µg/mL | > 20 µg/mL | – | 30 µM | > 20 µg/mL | > 20 µg/mL | – | > 20 µg/mL | – | 15% | inactive | 30% | 8% | 12% | – | – | – | 7% | – | inactive

Reference: ChEMBL document CHEMBL1136183, “Antitumor agents. Part 226: synthesis and cytotoxicity of 2-phenyl-4-quinolone acetic acids and their esters” (Bioorg Med Chem Lett, 2003)
